Screening data: PubChem, several laboratories
STAT1 inh = STAT1 signaling inhibition | NIH 3T3 STAT1-luciferase reporter, IFN-gamma, luminescence | inhibition, % at 5.5 µM | 200,000 tested, 0.35% active;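 active means inhibition above a set limit, the mean inhibition across all tested compounds plus 3 SD, cut at about 34% in these data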;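 further: 0% = IFN-gamma with DMSO and 100% = IFN-gamma with 300 µM nifuroxazide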
STAT1 activator = STAT1 signaling activation | AID 932 | 200,000 tested, 2.6% active | NIH 3T3 STAT1-luciferase reporter, IFN-gamma, luminescence; 100% = IFN-gamma alone, no compound | activation (% of control), % at 5.5 µM;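 active means activation above the screen-wide mean activation plus 3 SD, cut at about 130% in these data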;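 further: raw ratio to IFN-gamma control signal so 100% means no change and 0% no light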
NF-kB expr up = raises NF-kB expression in human neuronal cells | AID 1239 | 190,000 tested, 1.6% active | fold change at 12.5 µM | NF-kB reporter expression; stronger effect = higher value; in the data active means fold change above about 3.3
STAT3 blocker = inhibitors of IL-6 induced STAT3 signaling | U3A cells, IL-6 STAT3-luciferase reporter, luminescence; host cell line lacks STAT1 | inhibition, % at 5.5 µM | 190,000 tested, 0.89% active;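 active means inhibition above the mean inhibition across all screened compounds plus 3 SD, cut at about 44% in these data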;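 further: 0% = DMSO only wells and 100% = 100 µM nifuroxazide control wells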
APP 5'UTR act = APP 5'UTR luciferase reporter activation. SH-SY5Y APP 5'UTR luciferase reporter, luminescence; zero percent = DMSO vehicle wells. activation, % at 2 µM. 190,000 tested, 1% active. AID 1276;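 active means activation above a set limit, based on mean plus 3 SD of controls, cut at about 140% in these data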
STAT3 activator = STAT3 signaling activation; U3A cells, IL-6 STAT3-luciferase reporter, luminescence; 100% = signal with IL-6 EC80 alone; activation (% of control), % at 5.6 µM; 190,000 tested, 0.91% active; AID 871;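 active means activation above the screen-wide mean of compound activation plus 3 SD, cut at about 130% in these data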;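 further: 0% = background luminescence of wells with medium and substrate only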
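Material: STAT3-luciferase reporter U3A cells; Probe or stimulus: IL-6 (33 ng/mL); Incubation: compound pre-incubation 1 h before IL-6, then 6 h stimulation at 37 °C; Technique: luminescence from STAT3-driven luciferase reporter; Evaluation: % activation versus median of IL-6-stimulated wells; Controls: IL-6-only high control.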
Active calls of the source: *; / = no result given. Rows were chosen to be rich in hits. Some 4.9% of all compounds tested hit in one or more screens of this group.

SMILES	STAT1 inh	STAT1 activator	NF-kB expr up	STAT3 blocker	APP 5'UTR act	STAT3 activator
CCC1CCC(C(=O)NC(C(=O)NCCCN2CCCCC2C)C(C)C)CC1 (configuration not stated)	1	99	0.76	-2	17	104
O=C(NC1CCCCCCC1)c1cc(F)c(F)cc1Cl	-32	130*	1.6	-6	32	115
COc1ccc(C(=O)NCC2OCCc3ccccc32)c(O)c1 (configuration not stated)	-4	104	1.5	11	34	94
Cc1cccc(/C=C/c2nc3ccccc3c(=O)[nH]2)c1	-21	121	6.3*	39	92	68
O=c1[nH]c(-c2cccnc2)nc2sc(-c3ccccc3)cc12	-19	114	0.97	11	-75	93
Cn1ccnc1SCc1cn2cc(Br)ccc2n1	-18	117	2.3	43	164*	68
Cc1ccccc1C(=O)NNC(=O)/C=C/c1ccccc1	4	95	1.1	30	21	81
O=C(c1cc2ncc(Br)cn2n1)N1CCN(C(=O)c2ccco2)CC1	-6	106	1.2	-1	-1	104
COc1ccccc1C(=O)Oc1ccc(C(C)C)cc1	-1	100	1.1	-2	26	107
Nc1c(C(=O)NCC2CCCO2)sc2nc3c(c(-c4ccco4)c12)CC/C3=C\c1ccco1 (configuration not stated)	9	92	0.72	12	14	92
COc1cc(/C=N/NC(=O)c2cccnc2)ccc1OCC(=O)Nc1ccccc1Cl	-39	136*	0.87	-3	-1	104
Cc1ccc(C(=O)Nc2ccc(C(F)(F)F)n(C)c2=O)cc1	-37	133*	0.99	-3	71	104
CCN(CC)S(=O)(=O)c1cc(NC(=O)CNc2c(C)n(C)n(-c3ccccc3)c2=O)ccc1C	-3	101	1	7	-15	100
COc1ccc(N=C2C(=Nc3ccc(OC)cc3)N(c3ccc(OC)cc3)C(=S)N2C(=O)c2ccc(OC)cc2)cc1	-8	107	1.1	4	0	99
Nc1cccc(-c2nc3cc(S(=O)(=O)c4ccc5oc(-c6cccc(N)c6)nc5c4)ccc3o2)c1	-6	106	1	10	-17	93
O=c1[nH]cnc2c1N=C(c1cccc([N+](=O)[O-])c1)CC(c1ccccc1)N2 (configuration not stated)	-16	113	0.98	-1	7	111
COCCn1c(SCC(=O)NCCc2ccc(OC)c(OC)c2)nc2c([nH]c3ccccc32)c1=O	11	89	1.4	-38	-5	135*
Oc1ccc(F)cc1-c1cc(-c2ccc3c(c2)OCCO3)n[nH]1	-11	110	11*	6	197*	98
C=CCn1c(C)cc(C(=O)COc2ncnc3sccc23)c1C	-7	107	2.8	42	182*	71
O=c1[nH]c2ccccc2nc1/C=C/c1ccc(Cl)cc1	-37	133*	1.4	11	167*	93
Oc1c(C=Nc2ccccc2)sc(=S)n1Cc1ccccc1	-4	104	1.3	2	4	104
Oc1ccc(N2CCN(c3ncnc4sc5c(c34)CCC5)CC2)cc1	16	85	3.4*	22	11	86
COc1ccc(/C=N/NS(=O)(=O)c2ccc(C)cc2)cc1OC(=O)c1ccccc1	0	100	1	11	9	96
COC(=O)c1c(C)[nH]c(C(=O)/C=C/c2cccc(Cl)c2)c1C	-9	108	1.6	7	74	96
C/C(=N\Nc1ccc(Cl)c(C(=O)O)c1)c1ccc2c(c1)OCO2	-34	131*	1.9	-8	22	108
SMILES	STAT1 inh	STAT1 activator	NF-kB expr up	STAT3 blocker	APP 5'UTR act	STAT3 activator
O=C(CCS(=O)(=O)c1ccccc1)Nc1ccc2c(c1)OCO2	-37	136*	2.2	-15	-2	113
Cc1ccccc1-c1nc2sc3c(c2c(=O)o1)CCC3	-5	104	4*	5	14	97
CN(C)c1cccc(C(=O)Nc2cccc(F)c2)c1	-34	132*	3	3	67	100
COc1ccc(NC(=O)/C(Cl)=C(/Cl)S(=O)(=O)Cc2ccc(C)cc2)cn1	-37	133*	0.17	-7	-86	111
COc1ccc(C(=O)Cn2nnc(-c3ccccc3F)n2)cc1	-2	102	1.6	6	25	98
O=C(Oc1cccc(C(=S)N2CCOCC2)c1)c1cc([N+](=O)[O-])cc([N+](=O)[O-])c1	2	97	1.6	-1	14	105
Cc1cc(SCC(=O)c2cc(C)n(C)c2C)nc2ccccc12	3	98	1.1	4	12	97
O=C(CCc1cnccn1)NC1CCCc2c1cnn2-c1ccc(F)cc1F (configuration not stated)	-5	104	0.87	-7	-10	106
O=C(Nc1ccc(Cl)c([N+](=O)[O-])c1)c1ccc2c(c1)OCCO2	-42	139*	3.7*	16	168*	93
CCSc1nnc(NC(=O)c2ccc3ccccc3n2)s1	-45	142*	3	-25	103	125
N/C(=N\OC(=O)c1cccc([N+](=O)[O-])c1)c1cccnc1	-25	122	1.5	2	-10	100
Cn1nccc1C(=O)Nc1sc2c(c1C(N)=O)CCCC2	-50	146*	1.5	19	33	90
COc1cccc(-n2c(SCC(=O)N3CCCC3)nc3c([nH]c4ccccc43)c2=O)c1	5	96	/	-45	6	142*
CC1=CN2C(=N)/C(=C/c3ccc(Sc4ccc(C)cc4)o3)C(=O)N=C2S1	-8	107	1.4	-10	-13	109
O=C(NCCCCc1ccccc1)c1ccccc1	-8	110	1.4	14	-21	92
NC(=O)C1=NOC(CNc2ncc(C(F)(F)F)cc2Cl)C1 (configuration not stated)	-15	114	1.6	-1	42	105
CCC(=O)N(c1ccc(C(=O)O)cc1)c1nc(-c2ccc(OC)cc2)c(C)s1	-1	101	0.95	7	-5	101
Nn1c(-c2ccccn2)nnc1-c1ccccn1	-27	125	1.4	13	20	94
CN1CCN(C(=O)c2ccc(CS(=O)(=O)c3c(Cl)cccc3Cl)o2)CC1	-7	106	0.96	3	-3	102
CC(C)N(Cc1ccccc1)C(=O)COC(=O)c1ccc2c(c1)OCCO2	0	98	0.85	-3	4	104
Cc1nc(/C=C/c2ccccc2)[nH]c(=O)c1-c1ccccc1	-32	129*	1.6	14	77	89
O=[N+]([O-])c1ccc(CSc2nc3ccccc3[nH]2)cc1	-45	141*	2.3	-3	81	98
C/C(=N/NC(=O)c1ccc2c(c1)OCO2)c1ccc(Br)s1	-41	136*	1.5	6	81	97
Cc1cc(C)n(C(=O)COc2ccc([N+](=O)[O-])cc2)n1	4	97	1.4	-3	-6	106
Cc1cc(C(=O)COC(=O)c2ccc(O)cc2)c(C)n1Cc1ccco1	-49	149*	4.4*	-12	164*	108
Cc1ccc(/C=C/C(=O)Nc2nccs2)o1	-54	148*	3.2	2	79	100
O=C(CCCc1cccs1)Nc1ccc2c(c1)OCO2	-37	134*	4.2*	3	162*	102
COc1ccc(NC(=O)Nc2nnc(C(C)C)s2)cc1	-33	130*	2.4	12	69	97
